Results: ChEMBL document CHEMBL1138014, “1-(2-Aminoethyl)-3-(arylsulfonyl)-1H-indoles as novel 5-HT6 receptor ligands” (Bioorg Med Chem Lett, 2004)

How the values were obtained:
Type in all cases: cell-based
[1] = target: T1, 5-hydroxytryptamine receptor 6 (Homo sapiens, UniProt P50406); experiment: Inhibitory concentration against human 5-hydroxytryptamine 6 receptor transfected in HeLa cells in cAMP assay
Outline: (§1)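 Human 5-HT6 receptor stably transfected into HeLa cells. Cells were washed with Krebs buffer, then preincubated for 5 min at 37°C in Krebs with 500 µM IBMX. They were then exposed to test compound (0.1–10,000 nM) for 10 min at 37°C. The reaction was stopped with 0.5 M perchloric acid, and intracellular cAMP was measured by scintillation proximity radioimmunoassay.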

[2] = target: T1, 5-hydroxytryptamine receptor 6; experiment: Inhibitory potency against human 5-hydroxytryptamine 6 receptor transfected in HeLa cells in cAMP assay; outline: as §1
[3] = target: T1, 5-hydroxytryptamine receptor 6; experiment: Binding affinity against human 5-hydroxytryptamine 6 receptor transfected in HeLa cells
[4] = target: T1, 5-hydroxytryptamine receptor 6; experiment: Percent inhibitory activity against human 5-hydroxytryptamine 6 receptor transfected in HeLa cells at 1 uM

T1 sequence (P50406 whole entry): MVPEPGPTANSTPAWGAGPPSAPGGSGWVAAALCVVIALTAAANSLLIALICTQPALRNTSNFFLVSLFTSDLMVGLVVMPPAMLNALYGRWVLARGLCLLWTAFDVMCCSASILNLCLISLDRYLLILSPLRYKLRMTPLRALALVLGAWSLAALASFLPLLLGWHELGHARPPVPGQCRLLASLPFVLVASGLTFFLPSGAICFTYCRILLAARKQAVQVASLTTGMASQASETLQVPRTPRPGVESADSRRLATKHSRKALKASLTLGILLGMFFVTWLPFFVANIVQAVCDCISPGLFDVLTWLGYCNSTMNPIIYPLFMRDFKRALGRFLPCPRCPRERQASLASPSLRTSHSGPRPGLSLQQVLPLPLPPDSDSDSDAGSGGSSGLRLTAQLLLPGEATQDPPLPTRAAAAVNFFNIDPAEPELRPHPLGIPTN

SMILES	IC50 [1]	Imax [2]	Ki [3]	inhibition [4]
CN(C)CCn1cc(S(=O)(=O)c2ccccc2OC(F)(F)F)c2ccccc21	0.792 µM	100%	–	–
CNCCn1cc(S(=O)(=O)c2ccccc2)c2ccccc21	–	–	0.0155 µM	–
NCCc1cn(S(=O)(=O)c2ccccc2)c2ccccc12	–	–	0.0103 µM	–
COc1ccc2c(S(=O)(=O)c3ccccc3)cn(CCN)c2c1	–	–	–	78%
NCCn1cc(S(=O)(=O)c2ccccc2)c2cc(F)ccc21	–	–	0.027 µM	–
COc1cccc2c(S(=O)(=O)c3ccccc3)cn(CCN(C)C)c12	0.023 µM	80.5%	–	–
COc1ccc2c(c1)c(S(=O)(=O)c1ccccc1)cn2CCN1CCCCC1	–	–	–	55%
COc1ccc2c(c1)c(S(=O)(=O)c1ccccc1)cn2CCN	–	–	–	86%
CN(C)CCn1cc(S(=O)(=O)c2ccccc2)c2ccc(C#N)cc21	–	–	–	42%
CNCCc1cn(S(=O)(=O)c2ccccc2)c2ccccc12	–	–	0.005 µM	–
CNCCn1cc(S(=O)(=O)c2cccc3ccccc23)c2ccccc21	0.359 µM	97%	0.0057 µM	–
CN(C)CCn1cc(S(=O)(=O)c2cccc3ccccc23)c2ccccc21	0.047 µM	97%	0.0037 µM	–
